ChEMBL document CHEMBL4118256, “Second Generation of Mannich Base-Type Derivatives with in Vivo Activity against Trypanosoma cruzi” (J Med Chem, 2018)
Calls of active or inactive are those of the source. The calls are words filed in the database; no cut-off is given here.

Key:
[1] = tested on: Trypanosoma cruzi; experiment: (§1) Antitrypanosomal activity against Trypanosoma cruzi MHOM/Pe/2011/Arequipa DTU 5 trypamastigotes infected in Balb/c mouse assessed as reduction in parasitaemia reactivation at 20 mg/kg, po pretreated once daily for 5 consecutive days starting from day 10 post infection followed by cyclophosphamide-induced immunosuppression on day 100 post infection every 4 days for a maximum of 3 doses measured up to 1 week post immunosuppression by Neubauer chamber method; type: functional; set-up: scale not given: the % may be the effect or the level left
Outline: (§2)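 Female BALB/c mice (8-10 weeks, 20-25 g), groups of six, infected i.p. with 5 x 10^5 bloodstream trypomastigotes in 0.2 mL PBS; oral dosing 20 mg·kg-1 per day for 5 days in 5% DMSO/0.5% HPMC vehicle. After day 100 pi, cyclophosphamide 200 mg·kg-1 i.p. every 4 days, up to three doses. Within 1 week after the last dose, fresh-blood bloodstream trypomastigotes counted in a Neubauer chamber. Reactivation expressed relative to untreated infected controls.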

[2] = tested on: Trypanosoma cruzi; experiment: as §1, with “from day 75 post infection” for “from day 10 post infection”; type: functional; set-up: scale not given: the % may be the effect or the level left; outline: as §2
[3] = tested on: Trypanosoma cruzi; experiment: as §1, with “reactivation in esophagus tissue” for “reactivation”, “measured on day 127” for “measured up to 1 week”, “post infection” for “post immunosuppression”, “by PCR” for “by Neubauer chamber”; type: functional; set-up: scale not given: the % may be the effect or the level left
Outline: (§3)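 Necropsy on day 127 pi after oral treatment and cyclophosphamide immunosuppression. Tissue DNA was amplified by PCR targeting the ~300 bp T. cruzi SOD gene, 200 nM each primer, 30 cycles with 55.5 °C annealing. Products run on 2 % agarose; positive organs counted out of six mice.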

[4] = tested on: Trypanosoma cruzi; experiment: as §1, with “reactivation in muscle tissue” for “reactivation”, “measured on day 127” for “measured up to 1 week”, “post infection” for “post immunosuppression”, “by PCR” for “by Neubauer chamber”; type: functional; set-up: scale not given: the % may be the effect or the level left
[5] = tested on: Trypanosoma cruzi; experiment: as §1, with “in Ig-G level in serum” for “in parasitaemia reactivation”, “measured on day 127” for “measured up to 1 week”, “post infection” for “post immunosuppression”, “by ELISA” for “by Neubauer chamber method”; type: functional, organism-based
Outline: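 Female BALB/c mice (8-10 weeks, 20-25 g), six per group, infected i.p. with 5 x 10^5 Arequipa bloodstream trypomastigotes. Compound was given orally once daily for 5 days from day 10 or day 75 pi, at 20 mg·kg-1 per day in 5 % DMSO/0.5 % HPMC. Anti-T. cruzi IgG in serum was measured by ELISA with Fe-SOD antigen, read as OD 490 nm.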

[6] = tested on: Mus musculus; experiment: (§4) Nephrotoxicity in Balb/c mouse infected with Trypanosoma cruzi MHOM/Pe/2011/Arequipa DTU 5 trypamastigotes assessed as decrease in urea level in serum at 20 mg/kg, po once daily for 5 consecutive days starting from day 10 post infection measured on day 16 post infection by biochemical analysis relative to control; type: toxicity, organism-based; set-up: scale not given: the % may be the effect or the level left; conditions: in vivo
[7] = tested on: Mus musculus; experiment: as §4, with “75” for “10”, “81” for “16”; type: toxicity, organism-based; set-up: scale not given: the % may be the effect or the level left; conditions: in vivo
[8] = tested on: Mus musculus; experiment: as §4, with “change” for “decrease”, “uric acid” for “urea”, “127” for “16”; type: toxicity, organism-based; conditions: in vivo
[9] = tested on: Mus musculus; experiment: as §4, with “Cardiotoxicity” for “Nephrotoxicity”, “change” for “decrease”, “ratio of creatine kinase” for “urea level”, “muscle to brain” for “serum”, “75” for “10”, “127” for “16”; type: toxicity, organism-based; conditions: in vivo
Outline: (§5)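 Serum clinical chemistry in Arequipa-infected female BALB/c mice. Oral 20 mg·kg-1 per day for 5 days, started day 10 or day 75 pi. Samples taken at day 16 pi or day 81 pi, and on necropsy day. Markers: CK-MB and LDH (U/L), AST, ALT and alkaline phosphatase (U/L), total bilirubin. Results scored relative to infected untreated controls; uninfected reference n = 15.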

[10] = tested on: Mus musculus; experiment: as §4, with “Cardiotoxicity” for “Nephrotoxicity”, “change” for “decrease in urea level”, “serum LDH level” for “serum”, “127” for “16”; type: toxicity, organism-based; conditions: in vivo; outline: as §5
[11] = tested on: Mus musculus; experiment: as §4, with “Hepatotoxicity” for “Nephrotoxicity”, “increase” for “decrease”, “total bilirubin” for “urea”, “level” for “level in serum”, “75” for “10”, “127” for “16”; type: toxicity, organism-based; conditions: in vivo
[12] = tested on: Mus musculus; experiment: as §4, with “Hepatotoxicity” for “Nephrotoxicity”, “change” for “decrease”, “alkaline phosphatase” for “urea”, “level” for “level in serum”, “127” for “16”; type: toxicity, organism-based; conditions: in vivo; outline: as §5
[13] = tested on: Trypanosoma cruzi; experiment: (§6) Antitrypanosomal activity against Trypanosoma cruzi MHOM/Pe/2011/Arequipa DTU 5 trypamastigotes infected in Balb/c mouse assessed as reduction in parasitaemia reactivation in adipose tissue at 100 mg/kg, po pretreated once daily for 5 consecutive days starting from day 75 post infection followed by cyclophosphamide-induced immunosuppression on day 100 post infection every 4 days for a maximum of 3 doses measured on day 127 post infection by PCR method; type: functional; set-up: scale not given: the % may be the effect or the level left; outline: as §3
[14] = tested on: Trypanosoma cruzi; experiment: as §6, with “brain” for “adipose”; type: functional; set-up: scale not given: the % may be the effect or the level left; outline: as §3
[15] = tested on: Trypanosoma cruzi; experiment: as §6, with “spleen” for “adipose”; type: functional; set-up: scale not given: the % may be the effect or the level left
[16] = tested on: Mus musculus; experiment: as §4, with “as change” for “as decrease”, “at […]” for “at 20”, “day 75” for “day 10”, “day 127” for “day 16”; type: toxicity, organism-based; conditions: in vivo
[17] = tested on: Mus musculus; experiment: as §4, with “Cardiotoxicity” for “Nephrotoxicity”, “ratio of creatine kinase” for “urea level”, “muscle to brain” for “serum”, “[…],” for “20 mg/kg,”; type: toxicity, organism-based; set-up: scale not given: the % may be the effect or the level left; conditions: in vivo; outline: as §5
[18] = tested on: Mus musculus; experiment: Hepatotoxicity in Balb/c mouse infected with Trypanosoma cruzi MHOM/Pe/2011/Arequipa DTU 5 trypamastigotes assessed as change in alkaline phosphatase level at […], po once daily for 5 consecutive days starting from day 75 post infection measured on day 81 post infection by biochemical analysis relative to control; type: toxicity, organism-based; conditions: in vivo; outline: as §5
[19] = tested on: Mus musculus; experiment: as §4, with “Hepatotoxicity in” for “Nephrotoxicity in”, “as increase” for “as decrease”, “in ratio of serum ALT to GPT” for “in urea”, “level” for “level in serum”, “at […]” for “at 20”; type: toxicity, organism-based; conditions: in vivo
[20] = tested on: Mus musculus; experiment: (§7) Hepatotoxicity in Balb/c mouse infected with Trypanosoma cruzi MHOM/Pe/2011/Arequipa DTU 5 trypamastigotes assessed as increase in alkaline phosphatase level at […], po once daily for 5 consecutive days starting from day 75 post infection measured on day 81 post infection by biochemical analysis relative to control; type: toxicity, organism-based; conditions: in vivo
[21] = tested on: Mus musculus; experiment: as §4, with “as increase” for “as decrease”, “at […]” for “at 20”, “day 127” for “day 16”; type: toxicity, organism-based; conditions: in vivo
[22] = tested on: Mus musculus; experiment: as §4, with “as increase” for “as decrease”, “at […]” for “at 20”, “day 75” for “day 10”, “day 127” for “day 16”; type: toxicity, organism-based; conditions: in vivo
[23] = tested on: Mus musculus; experiment: as §7, with “Nephrotoxicity” for “Hepatotoxicity”, “uric acid” for “alkaline phosphatase”, “level in serum” for “level”; type: toxicity, organism-based; conditions: in vivo
[24] = tested on: Trypanosoma cruzi; experiment: Antitrypanosomal activity against Trypanosoma cruzi MHOM/Pe/2011/Arequipa DTU 5 epimastigotes assessed as effect on parasite glycolytic pathway by measuring decrease in succinate excretion at IC25 after 72 hrs by 1H NMR method; type: functional, organism-based
Outline: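 Arequipa epimastigotes exposed at IC25 for 72 h alongside an untreated control. Excreted catabolites were analysed by 1H NMR, and each peak is reported as % variation versus the control. Three separate determinations.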

O=C(Cn1ccnc1[N+](=O)[O-])NCc1ccccc1 [BENZNIDAZOLE]
Activity [1]: 75%
Activity [2]: 51%
Activity [3]: 33%
Activity [4]: 33%
Activity [5]: Active
Activity [6]: <= 30%
Activity [7]: <= 30%
Activity [8]: < 10%
Activity [9]: < 10%
Activity [10]: < 10%
Activity [11]: <= 20%
Activity [12]: < 10%

COc1ccc(C(=O)CCN2CCN(c3ccc(Cl)cc3)CC2)cc1
Activity [13]: 78%
Activity [14]: 78%
Activity [15]: 78%
Activity [16]: < 10%
Activity [17]: <= 20%
Activity [18]: < 10%

COc1ccc(C(=O)CCN2CCN(c3ccc([N+](=O)[O-])cc3)CC2)cc1
Activity [19]: > 40%
Activity [20]: <= 10%

COc1ccc(C(=O)CCN2CCN(c3ccc(F)cc3)CC2)cc1
Activity [21]: <= 10%
Activity [22]: <= 10%
Activity [23]: <= 10%
Activity [24]: Active
